# Experimental data published in ChEMBL document CHEMBL4689842, “EUbOPEN Chemogenomics Library wave 1” (2021).
# Tested on: U2OS
# Assay: Multiplex assay against U2OS
# Format: toxicity, cell-based
# Conditions: human
# Procedure, shortened: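 Live cells were stained at seeding with Hoechst33342, BioTracker Green Microtubule Cytoskeleton Dye, MitoTracker Red and Annexin V Alexa Fluor 680, then imaged on a CQ1 microscope at 37°C and 5% CO2 after compound addition. CellPathfinder machine-learning gating split cells into Hoechst high-intensity objects or normal cells. Normal cells were split into healthy, pyknosed or fragmented nuclei, and pyknosed cells into mitotic or apoptotic. Tubulin, mitochondrial-mass and membrane-permeability phenotypes are per cents of healthy-nucleus cells.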
# [1] = 12 h, 1 µM, compound concentration 1 uM, replicate 1
# [2] = 12 h, 1 µM, compound concentration 1 uM, replicate 2
# [3] = 12 h, 10 µM, compound concentration 10 uM, replicate 1
# [4] = 12 h, 10 µM, compound concentration 10 uM, replicate 2
# [5] = 24 h, 1 µM, compound concentration 1 uM, replicate 1
# [6] = 24 h, 1 µM, compound concentration 1 uM, replicate 2
# [7] = 24 h, 10 µM, compound concentration 10 uM, replicate 1
# [8] = 24 h, 10 µM, compound concentration 10 uM, replicate 2
compound,measurement,setting,value
CN1CCN(C(=O)C(C)(C)c2ccc(C(=O)Nc3cn4cc(-c5cc(C(C)(C)C)cc(C(C)(C)C)c5)ccc4n3)cc2)CC1 [T3-CLK-N],Population Apoptotic (%),[1],25%
same,Population Fragmented Nuclei (%),[1],8%
same,Population Healthy Nuclei (%),[1],81%
same,Population Hoechst High Intensity Objects (%),[1],8%
same,Population Membrane Permeable-Phenotype (%),[1],18%
same,Population Mitochondria Different-Phenotype (%),[1],20%
same,Population Mitotic Cells (%),[1],75%
same,Population Normal (%),[1],91%
same,Population Pyknosed Nuclei (%),[1],9%
same,Population Tubulin-Different-Phenotype (%),[1],18%
same,Total Cell Count,[1],162
same,Population Apoptotic (%),[2],28%
same,Population Fragmented Nuclei (%),[2],6%
same,Population Healthy Nuclei (%),[2],86%
same,Population Hoechst High Intensity Objects (%),[2],11%
same,Population Membrane Permeable-Phenotype (%),[2],14%
same,Population Mitochondria Different-Phenotype (%),[2],29%
same,Population Mitotic Cells (%),[2],71%
same,Population Normal (%),[2],88%
same,Population Pyknosed Nuclei (%),[2],6%
same,Population Tubulin-Different-Phenotype (%),[2],14%
same,Total Cell Count,[2],72
same,Population Apoptotic (%),[3],27%
same,Population Fragmented Nuclei (%),[3],5%
same,Population Healthy Nuclei (%),[3],87%
same,Population Hoechst High Intensity Objects (%),[3],3%
same,Population Membrane Permeable-Phenotype (%),[3],58%
same,Population Mitochondria Different-Phenotype (%),[3],20%
same,Population Mitotic Cells (%),[3],72%
same,Population Normal (%),[3],96%
same,Population Pyknosed Nuclei (%),[3],6%
same,Population Tubulin-Different-Phenotype (%),[3],34%
same,Total Cell Count,[3],177
same,Population Apoptotic (%),[4],50%
same,Population Fragmented Nuclei (%),[4],16%
same,Population Healthy Nuclei (%),[4],80%
same,Population Hoechst High Intensity Objects (%),[4],15%
same,Population Membrane Permeable-Phenotype (%),[4],56%
same,Population Mitochondria Different-Phenotype (%),[4],38%
same,Population Mitotic Cells (%),[4],50%
same,Population Normal (%),[4],84%
same,Population Pyknosed Nuclei (%),[4],3%
same,Population Tubulin-Different-Phenotype (%),[4],31%
same,Total Cell Count,[4],120
same,Population Apoptotic (%),[5],23%
same,Population Fragmented Nuclei (%),[5],9%
same,Population Healthy Nuclei (%),[5],80%
same,Population Hoechst High Intensity Objects (%),[5],9%
same,Population Membrane Permeable-Phenotype (%),[5],8%
same,Population Mitochondria Different-Phenotype (%),[5],14%
same,Population Mitotic Cells (%),[5],76%
same,Population Normal (%),[5],90%
same,Population Pyknosed Nuclei (%),[5],10%
same,Population Tubulin-Different-Phenotype (%),[5],15%
same,Total Cell Count,[5],175
same,Population Apoptotic (%),[6],33%
same,Population Fragmented Nuclei (%),[6],6%
same,Population Healthy Nuclei (%),[6],89%
same,Population Hoechst High Intensity Objects (%),[6],8%
same,Population Membrane Permeable-Phenotype (%),[6],13%
same,Population Mitochondria Different-Phenotype (%),[6],24%
same,Population Mitotic Cells (%),[6],66%
same,Population Normal (%),[6],91%
same,Population Pyknosed Nuclei (%),[6],4%
same,Population Tubulin-Different-Phenotype (%),[6],16%
same,Total Cell Count,[6],97
same,Population Apoptotic (%),[7],54%
same,Population Fragmented Nuclei (%),[7],9%
same,Population Healthy Nuclei (%),[7],83%
same,Population Hoechst High Intensity Objects (%),[7],2%
same,Population Membrane Permeable-Phenotype (%),[7],53%
same,Population Mitochondria Different-Phenotype (%),[7],27%
same,Population Mitotic Cells (%),[7],45%
same,Population Normal (%),[7],97%
same,Population Pyknosed Nuclei (%),[7],6%
same,Population Tubulin-Different-Phenotype (%),[7],39%
same,Total Cell Count,[7],230
same,Population Apoptotic (%),[8],50%
same,Population Fragmented Nuclei (%),[8],17%
same,Population Healthy Nuclei (%),[8],71%
same,Population Hoechst High Intensity Objects (%),[8],14%
same,Population Membrane Permeable-Phenotype (%),[8],48%
same,Population Mitochondria Different-Phenotype (%),[8],56%
same,Population Mitotic Cells (%),[8],50%
same,Population Normal (%),[8],85%
same,Population Pyknosed Nuclei (%),[8],10%
same,Population Tubulin-Different-Phenotype (%),[8],43%
same,Total Cell Count,[8],144
